According to ChEMBL document CHEMBL4422643, “Physalactone and 4β-Hydroxywithanolide E Isolated from Physalis peruviana Inhibit LPS-Induced Expression of COX-2 and iNOS Accompanied by Abatement of Akt and STAT1” (J Nat Prod, 2019):
pIC50: −log10 of the molar value. The source made the active and inactive calls. The rule behind the calls is not given here.

Columns and labels:
[1] = test system: RAW264.7; experiment: Antiinflammatory activity against mouse RAW264.7 cells assessed as inhibition of LPS induced iNOS expression at 50 uM preincubated for 30 mins followed by LPS challenge and measured after 16 hrs by Western blot analysis; type: functional, cell-based
Outline: (§1)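 RAW 264.7 cells in DMEM with 10% heat-inactivated FBS and penicillin/streptomycin at 37 °C, 5% CO2. Cells were pretreated 30 min at 50 μM, then given LPS 1 μg/mL for 16 h. iNOS and COX-2 protein were detected by Western blot (8–12% SDS-PAGE, PVDF, HRP secondary, chemiluminescence imaging), with equal total protein loaded by Bradford assay. n = 3.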

[2] = test system: RAW264.7; experiment: Antiinflammatory activity against mouse RAW264.7 cells assessed as inhibition of LPS-induced nitric oxide production by measuring nitrite levels at 50 uM preincubated for 30 mins followed by LPS challenge and measured after 16 hrs by Griess assay (reference value: 32.4 +/- 0.9 uM); type: functional
[3] = test system: RAW264.7; experiment: Antiinflammatory activity against mouse RAW264.7 cells assessed as inhibition of LPS induced COX2 expression at 50 uM preincubated for 30 mins followed by LPS challenge and measured after 16 hrs by Western blot analysis; type: functional, cell-based; outline: as §1
[4] = test system: RAW264.7; experiment: Antiinflammatory activity against mouse RAW264.7 cells assessed as inhibition of LPS-induced nitric oxide production preincubated for 30 mins followed by LPS challenge and measured after 18 hrs by Griess assay; type: functional, cell-based
Outline: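 Macrophages (RAW 264.7, 5 × 10^5/well, 24 h settle) were pretreated 30 min in phenol-red-free medium at 0.128–5.0 or 1.0–40 μM, then given LPS 1 μg/mL for 18 h. Culture-supernatant nitrite was read by Griess reaction, and an IC50 was estimated from the concentration–response. n = 3.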

[5] = test system: RAW264.7; experiment: Antiinflammatory activity against mouse RAW264.7 cells assessed as inhibition of LPS induced iNOS expression preincubated for 30 mins followed by LPS challenge and measured after 16 hrs by Western blot analysis; type: functional, cell-based
[6] = test system: RAW264.7; experiment: Antiinflammatory activity against mouse RAW264.7 cells assessed as inhibition of LPS induced COX2 expression preincubated for 30 mins followed by LPS challenge and measured after 16 hrs by Western blot analysis; type: functional, cell-based
[7] = test system: RAW264.7; experiment: Antiinflammatory activity against mouse RAW264.7 cells assessed as inhibition of LPS induced iNOS mRNA expression preincubated for 30 mins followed by LPS challenge and measured after 3 to 12 hrs by SYBR green dye based qRT-PCR analysis; type: functional, cell-based
Outline: (§2)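 RAW 264.7 cells were pretreated 30 min, then given LPS 1 μg/mL for 3, 6, 9 or 12 h. Total RNA went to qRT-PCR with SYBR Green for Nos2/Ptgs2. Values were normalized to β-actin by 2^−ΔΔCT and expressed as fold change versus unstimulated cells. n = 3; means ± SD; significance versus LPS-only at p < 0.05.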

[8] = test system: RAW264.7; experiment: Antiinflammatory activity against mouse RAW264.7 cells assessed as inhibition of LPS induced COX2 mRNA expression preincubated for 30 mins followed by LPS challenge and measured after 3 to 12 hrs by SYBR green dye based qRT-PCR analysis; type: functional, cell-based; outline: as §2
[9] = Effect on SAPK/JNK1/2 phosphorylation at T183/Y185 residues in mouse RAW264.7 cells at 5 uM measured after 30 mins by Western blot analysis; type: ADME, cell-based; settings: raw264.7, 0.5 h
[10] = target: T1, I-kappa-B kinase (Mus musculus) (UniProt Q60680+O88351+O88522); experiment: Effect on IKK-mediated IkappaBalpha degradation in LPS-stimulated mouse RAW264.7 cells at 5 uM preincubated for 30 mins followed by LPS-stimulation and measured after 10 mins by Western blot analysis; type: cell-based
Outline: (§3)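 RAW 264.7 cells were pretreated 30 min with compound (5 or 40 μM), then given LPS 1 μg/mL for several time points. Western blots of whole-cell lysates probed IκBα, total and Ser473-phospho Akt, and total and Tyr701-phospho STAT1, with GAPDH as loading reference. Detection used HRP chemiluminescence.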

[11] = target: T1, I-kappa-B kinase (Mus musculus); experiment: Effect on IKK-mediated IkappaBalpha degradation in LPS-stimulated mouse RAW264.7 cells assessed as IkappaBalpha recovery at 5 uM preincubated for 30 mins followed by LPS-stimulation and measured after 20 to 240 mins by Western blot analysis; type: cell-based; outline: as §3
[12] = target: RAC-alpha serine/threonine-protein kinase (Mus musculus) (UniProt P31750); experiment: Inhibition of LPS-induced AKT phosphorylation at S473 residue in mouse RAW264.7 cells at 5 uM preincubated for 30 mins followed by LPS-stimulation and measured up to 240 mins by Western blot analysis; type: cell-based; outline: as §3
Chain of RAC-alpha serine/threonine-protein kinase (Mus musculus) (P31750 whole entry): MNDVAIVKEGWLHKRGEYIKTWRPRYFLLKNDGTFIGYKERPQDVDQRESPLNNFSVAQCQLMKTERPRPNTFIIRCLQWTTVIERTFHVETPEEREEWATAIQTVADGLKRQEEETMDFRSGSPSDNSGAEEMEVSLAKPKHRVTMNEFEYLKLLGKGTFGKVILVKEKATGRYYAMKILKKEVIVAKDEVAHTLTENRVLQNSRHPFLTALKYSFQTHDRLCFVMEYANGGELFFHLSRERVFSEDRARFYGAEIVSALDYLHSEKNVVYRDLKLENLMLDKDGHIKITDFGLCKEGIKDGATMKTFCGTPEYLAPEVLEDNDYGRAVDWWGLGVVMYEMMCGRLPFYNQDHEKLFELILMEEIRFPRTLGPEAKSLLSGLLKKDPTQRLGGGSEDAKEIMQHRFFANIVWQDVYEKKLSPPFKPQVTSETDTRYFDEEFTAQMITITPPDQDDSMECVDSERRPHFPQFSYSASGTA

[13] = test system: RAW264.7; experiment: Effect on total AKT expression in LPS-stimulated mouse RAW264.7 cells at 5 uM preincubated for 30 mins followed by LPS-stimulation and measured up to 240 mins by Western blot analysis; type: ADME, cell-based; settings: raw264.7, 4 h; outline: as §3
[14] = target: T2, Signal transducer and activator of transcription 1 (Mus musculus) (UniProt P42225); experiment: Inhibition of LPS-induced STAT1 phosphorylation at Y701 residue in mouse RAW264.7 cells at 5 uM preincubated for 30 mins followed by LPS-stimulation and measured up to 240 mins by Western blot analysis; type: cell-based; outline: as §3
T2 sequence (whole entry): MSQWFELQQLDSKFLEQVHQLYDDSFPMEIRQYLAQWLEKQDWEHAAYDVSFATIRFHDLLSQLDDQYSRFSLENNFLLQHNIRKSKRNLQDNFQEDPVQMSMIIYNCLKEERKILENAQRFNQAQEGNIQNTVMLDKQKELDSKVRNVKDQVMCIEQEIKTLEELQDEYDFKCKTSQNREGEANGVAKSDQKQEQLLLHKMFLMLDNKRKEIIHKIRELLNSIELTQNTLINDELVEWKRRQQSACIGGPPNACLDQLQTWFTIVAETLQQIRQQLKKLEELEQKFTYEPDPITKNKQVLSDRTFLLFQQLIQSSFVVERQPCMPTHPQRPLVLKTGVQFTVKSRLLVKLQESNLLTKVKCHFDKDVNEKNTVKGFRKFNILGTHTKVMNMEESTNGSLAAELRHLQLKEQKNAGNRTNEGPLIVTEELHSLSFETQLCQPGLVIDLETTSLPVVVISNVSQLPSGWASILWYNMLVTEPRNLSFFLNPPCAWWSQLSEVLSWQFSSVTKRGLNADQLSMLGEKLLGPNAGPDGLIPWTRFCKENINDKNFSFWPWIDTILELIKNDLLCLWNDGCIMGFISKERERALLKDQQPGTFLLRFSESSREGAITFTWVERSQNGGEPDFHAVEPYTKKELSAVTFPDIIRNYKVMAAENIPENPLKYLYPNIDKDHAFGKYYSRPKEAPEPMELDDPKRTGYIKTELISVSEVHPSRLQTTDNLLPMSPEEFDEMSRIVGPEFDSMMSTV

[15] = test system: RAW264.7; experiment: Effect on total STAT1 expression in LPS-stimulated mouse RAW264.7 cells at 5 uM preincubated for 30 mins followed by LPS-stimulation and measured up to 240 mins by Western blot analysis; type: ADME, cell-based; settings: raw264.7, 4 h; outline: as §3
[16] = Effect on SAPK/JNK1/2 phosphorylation at T183/Y185 residues in mouse RAW264.7 cells at 40 uM measured after 30 mins by Western blot analysis; type: ADME, cell-based; settings: raw264.7, 0.5 h
[17] = target: T1, I-kappa-B kinase (Mus musculus); experiment: Effect on IKK-mediated IkappaBalpha degradation in LPS-stimulated mouse RAW264.7 cells at 40 uM preincubated for 30 mins followed by LPS-stimulation and measured after 10 mins by Western blot analysis; type: cell-based; outline: as §3
[18] = target: T1, I-kappa-B kinase (Mus musculus); experiment: Effect on IKK-mediated IkappaBalpha degradation in LPS-stimulated mouse RAW264.7 cells assessed as IkappaBalpha recovery at 40 uM preincubated for 30 mins followed by LPS-stimulation and measured after 20 to 240 mins by Western blot analysis; type: cell-based; outline: as §3
[19] = target: RAC-alpha serine/threonine-protein kinase (Mus musculus) (UniProt P31750); experiment: Inhibition of LPS-induced AKT phosphorylation at S473 residue in mouse RAW264.7 cells at 40 uM preincubated for 30 mins followed by LPS-stimulation and measured up to 240 mins by Western blot analysis; type: cell-based; outline: as §3
[20] = test system: RAW264.7; experiment: Effect on total AKT expression in LPS-stimulated mouse RAW264.7 cells at 40 uM preincubated for 30 mins followed by LPS-stimulation and measured up to 240 mins by Western blot analysis; type: ADME, cell-based; settings: raw264.7, 4 h; outline: as §3
[21] = target: T2, Signal transducer and activator of transcription 1 (Mus musculus); experiment: Inhibition of LPS-induced STAT1 phosphorylation at Y701 residue in mouse RAW264.7 cells at 40 uM preincubated for 30 mins followed by LPS-stimulation and measured up to 240 mins by Western blot analysis; type: cell-based; outline: as §3
[22] = test system: RAW264.7; experiment: Effect on total STAT1 expression in LPS-stimulated mouse RAW264.7 cells at 40 uM preincubated for 30 mins followed by LPS-stimulation and measured up to 240 mins by Western blot analysis; type: ADME, cell-based; settings: raw264.7, 4 h; outline: as §3

Row | SMILES | inhibition [1] | Activity [2] [µM] | inhibition [3] | pIC50 [4] | inhibition [5] | inhibition [6] | inhibition [7] | inhibition [8] | also measured
1 | CC1=C(C)C(=O)O[C@@H]([C@](C)(O)[C@]2(O)CC[C@@]3(O)[C@@H]4C[C@H]5O[C@]56[C@@H](O)C=CC(=O)[C@]6(C)[C@H]4CC[C@]23C)C1 | Active | 0.9 | Active | 5.74 | Dose-dependent effect | Dose-dependent effect | Dose-dependent effect | Dose-dependent effect | Activity [9]: Not Active; Activity [10]: inactive; Activity [11]: inactive; inhibition [12]: Active; Activity [13]: Non-Toxic; inhibition [14]: Active; Activity [15]: Non-Toxic
2 | CO[C@H]1CC(=O)[C@]2(C)[C@H]3CC[C@]4(C)[C@](O)([C@@](C)(O)[C@H]5CC(C)=C(C)C(=O)O5)CC[C@@]4(O)[C@@H]3C[C@H]3O[C@]32[C@H]1O | Active | 1.1 | Active | 4.86 | Dose-dependent effect | Dose-dependent effect | Dose-dependent effect | Dose-dependent effect | Activity [16]: Not Active; Activity [17]: inactive; Activity [18]: inactive; inhibition [19]: Active; Activity [20]: Non-Toxic; inhibition [21]: Active; Activity [22]: Non-Toxic
